Like-named read-outs stand apart in the source and are kept apart here. Values belong to the compound of their own block, whether it stands above or below them.
What was measured:
[1] = biological target: T1, M2 receptor-G-protein complex (Homo sapiens, UniProt P08172); format: binding; conditions: for factor of cooperativity α between binding of [3H]GDP and agonist (pα): 10 µM [3H]GDP, GDP-less membranes, n=3
T1 sequence (P08172 1-466): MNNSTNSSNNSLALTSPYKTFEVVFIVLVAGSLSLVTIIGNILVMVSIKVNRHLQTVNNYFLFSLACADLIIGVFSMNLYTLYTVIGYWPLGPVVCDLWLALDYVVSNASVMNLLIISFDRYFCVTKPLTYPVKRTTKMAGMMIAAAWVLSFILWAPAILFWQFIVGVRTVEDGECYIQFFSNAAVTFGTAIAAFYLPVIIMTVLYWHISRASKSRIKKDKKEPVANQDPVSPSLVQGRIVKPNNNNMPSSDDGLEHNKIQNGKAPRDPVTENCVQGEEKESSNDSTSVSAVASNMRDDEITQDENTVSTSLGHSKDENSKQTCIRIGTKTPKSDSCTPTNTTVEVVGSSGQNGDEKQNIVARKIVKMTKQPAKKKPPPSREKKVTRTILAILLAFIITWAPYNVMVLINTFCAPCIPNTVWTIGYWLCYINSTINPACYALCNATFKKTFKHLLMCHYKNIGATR

Gi/o G-proteins [2] = biological target: T2, Gi/o G-proteins (Homo sapiens, UniProt P08172); assay: biochemical; format: biochemical, Chinese hamster; conditions: Gi/o
T2 sequence (P08172 1-466): T1 sequence (P08172 1-466)

Gs/olf G-proteins [3] = assay: Kinetics of 500 nM [3H]GDP binding to Gs/olf G-proteins; design: species or system Chinese hamster
[4] = test system: wild-type (non-transfected) CHO cells; assay: [35S]GTPγS binding at wild-type; format: biochemical, Chinese hamster
Method in brief: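 Membranes were incubated 60 min with 50 µM GDP and agonist. They were then incubated with 500 pM [³⁵S]GTPγS for 20 min at 30°C in 100 mM NaCl, 20 mM Na-HEPES, 10 mM MgCl₂ (pH 7.4) with 1 mM DTT, about 10 µg protein per sample. Non-specific binding was taken with 1 µM GTPγS. Read-out was filtration and scintillation counting.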

Gq/11 G-proteins [5] = biological target: T3, Gq/11 G-proteins (Homo sapiens, UniProt P08172); assay: [35S]GTPγS binding to Gq/11 G-proteins; format: biochemical, Chinese hamster; conditions: Gq/11
T3 sequence (P08172 1-466): T1 sequence (P08172 1-466)

Gs/olf G-proteins [6] = biological target: T4, Gs/olf G-proteins (Homo sapiens, UniProt P08172); assay: biochemical; format: biochemical, Chinese hamster; conditions: Gs/olf
T4 sequence (P08172 1-466): T1 sequence (P08172 1-466)

[7] = test system: G-proteins in GDP-less membranes of CHO-M2 cells; assay: Kinetics of [3H]GDP binding to GDP-less membranes; design: species or system Chinese hamster
Method in brief: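 GDP-less CHO-M2 membranes, 30°C. Association of 500 nM [³H]GDP was measured after 20 min pre-incubation with buffer, 10 or 100 µM agonist, or 0.1 µM antagonist. For dissociation, membranes were prelabelled with 500 nM [³H]GDP for 180 min, then chased with 50 µM GDP alone or with ligand. Slow and fast rate constants came from biphasic fits.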

Gs/olf G-proteins [8] = biological target: T4, Gs/olf G-proteins; assay: biochemical; format: binding, Chinese hamster; conditions: Gs/olf; for pα: cooperativity between agonist and [3H]GDP binding
[9] = biological target: T1, M2 receptor-G-protein complex; format: binding; conditions: for reduction of agonist affinity by GDP (factor of cooperativity β): Eqn 8, GDP-less membranes, 1 nM [3H]NMS
[10] = test system: G-proteins in GDP-less membranes of CHO-M2 cells; assay: Kinetics of [35S]GTPγS binding to GDP-less membranes; design: species or system Chinese hamster; conditions: for Beq of [35S]GTPγS: GDP-less membranes
Method in brief: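 GDP-less CHO-M2 membranes, 30°C. Association of 1 nM [³⁵S]GTPγS was measured after 20 min pre-incubation with buffer or 100 µM agonist, ±50 µM GDP. For dissociation, membranes were preloaded 90 min with 1 nM [³⁵S]GTPγS ±50 µM GDP, then chased with 1 µM GTPγS alone or with agonist. Filtration on glass-fibre filters, scintillation counting. Three experiments in quadruplicate; exponential association/dissociation fits.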

Gi/o G-proteins [11] = assay: Kinetics of 500 nM [3H]GDP binding to Gi/o G-proteins; design: species or system Chinese hamster
Gi/o G-proteins [12] = biological target: T2, Gi/o G-proteins; assay: biochemical; format: binding, Chinese hamster; conditions: Gi/o; for pα: cooperativity between agonist and [3H]GDP binding
Gq/11 G-proteins [13] = biological target: T3, Gq/11 G-proteins; format: binding, Chinese hamster; conditions: Gq/11; for pα: cooperativity between agonist and [3H]GDP binding
[14] = biological target: T5, human M2 muscarinic receptor (Homo sapiens, UniProt P08172); assay: Agonist-stimulated [35S]GTPγS binding to membranes from M2 CHO cells; format: biochemical; conditions: for nH: Hill coefficient, Eqn 2
T5 sequence (P08172 1-466): T1 sequence (P08172 1-466)

[15] = biological target: T5, human M2 muscarinic receptor; assay: Competition of agonists with 1 nM [3H]NMS binding; conditions: for pKi: monophasic
[16] = test system: G-proteins in GDP-less membranes of CHO-M2 cells; assay: Equilibrium [3H]GDP binding to GDP-less membranes; design: species or system Chinese hamster
Method in brief: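 GDP-less membranes from CHO-M2 cells were made by treatment with 1 M ammonium sulphate for 3 h at 4°C, then renatured 1 h in 20% glycerol. Incubation was 5 h at 30°C in 100 mM NaCl, 20 mM Na-HEPES, 10 mM MgCl₂ (pH 7.4) with 1 mM DTT. Assays were homologous competition at 1 or 5 µM [³H]GDP, plus saturation. Non-specific binding was taken with 50 µM GDP. Three experiments, quadruplicate; Hill-equation fits.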

[17] = 100 µM carbachol, presence of 50 µM GDP
[18] = equilibrium dissociation constant of agonist, Eqn 7

Compound: C[N+](C)(C)CCOC(N)=O [Carbachol]
factor of cooperativity α between binding of [3H]GDP and agonist (pα) [1]: −2.3 ± 0.2
EMAX (Gi/o G-proteins [2]): 2.89 ± 0.06 fold increase over basal binding
Beq of [3H]GDP (Gs/olf G-proteins [3]; 10 µM carbachol): 0.43 ± 0.02 fmol·µg^−1 protein
decrease of [3H]GDP equilibrium binding (Gs/olf G-proteins [3]; 10 µM carbachol): 1.9 fold
Beq of [3H]GDP (Gs/olf G-proteins [3]; 100 µM carbachol): 0.10 ± 0.01 fmol·µg^−1 protein
decrease of [3H]GDP equilibrium binding (Gs/olf G-proteins [3]; 100 µM carbachol): 8.1 fold
effect on [3H]GDP binding association rate (Gs/olf G-proteins [3]; 10 and 100 µM carbachol): no effect
effect on [35S]GTPγS binding [4]: no effect
EMAX (Gq/11 G-proteins [5]): 1.61 ± 0.02 fold increase over basal binding
EMAX (Gs/olf G-proteins [6]): 1.82 ± 0.05 fold increase over basal binding
slowing of [3H]GDP association, faster fraction ([7]; 10 µM carbachol): twofold
pα (Gs/olf G-proteins [8]): −1.2 ± 0.1
reduction of agonist affinity by GDP (factor of cooperativity β) [9]: 200 fold
effect on kinetics of [35S]GTPγS binding ([10]; 100 µM carbachol, absence of GDP): did not change
effect on rate of dissociation of [35S]GTPγS [10, 17]: no effect
increase of equilibrium binding of [35S]GTPγS [10, 17]: fourfold
Beq of [35S]GTPγS ([10]; 50 µM GDP +100 µM carbachol): 4.85 ± 0.19 ^*a fmol·µg^−1protein
Beq of [35S]GTPγS ([10]; no GDP, +100 µM carbachol): 5.70 ± 0.25 fmol·µg^−1protein
Beq1 of [3H]GDP (Gi/o G-proteins [11]; 10 µM carbachol): 1.7 ± 0.2 fmol·µg^−1 protein
decrease of [3H]GDP equilibrium binding (Gi/o G-proteins [11]; 10 µM carbachol): 1.8 fold
f2 of [3H]GDP dissociation (Gi/o G-proteins [11]; 10 µM carbachol): 38 ± 4%
Beq1 of [3H]GDP (Gi/o G-proteins [11]; 100 µM carbachol): 0.35 ± 0.03 fmol·µg^−1 protein
decrease of [3H]GDP equilibrium binding (Gi/o G-proteins [11]; 100 µM carbachol): ninefold
f2 of [3H]GDP dissociation (Gi/o G-proteins [11]; 100 µM carbachol): 36 ± 5%
slowing of association of [3H]GDP in comparison to fast sites (Gi/o G-proteins [11]; 100 µM carbachol): 12 fold
pα (Gi/o G-proteins [12]): −2.3 ± 0.2
pα (Gq/11 G-proteins [13]): −0.85 ± 0.09
maximal increase of [35S]GTPγS binding (Emax) [14]: threefold
nH [14]: 0.81 ± 0.05

Compound: C[N+](C)(C)Cc1ccco1 [Furmethide]
factor of cooperativity α between binding of [3H]GDP and agonist (pα) [1]: −2.4 ± 0.3
EMAX (Gi/o G-proteins [2]): 2.95 ± 0.09 fold increase over basal binding
pEC50 (Gi/o G-proteins [2]): 5.34 ± 0.10
pKi ([15]; +1 µM GTPγS): 4.76 ± 0.05
pKi ([15]; +50 µM GDP): 4.77 ± 0.05
pKi high ([15]; Control (crude membranes)): 7.12 ± 0.09
pKi low ([15]; Control (crude membranes)): 4.78 ± 0.08
flow[%] ([15]; Control (crude membranes), fraction of receptors in low-affinity state): 50 ± 9%
flow[%] ([15]; GDP-less membranes): 9.6 ± 3.8 %
pKi high ([15]; GDP-less membranes): 7.77 ± 0.08
pKi low ([15]; GDP-less membranes): 4.87 ± 0.09
EMAX (Gq/11 G-proteins [5]): 1.20 ± 0.01 fold increase over basal binding
pEC50 (Gq/11 G-proteins [5]): 4.72 ± 0.06
EMAX (Gs/olf G-proteins [6]): 1.70 ± 0.02 fold increase over basal binding
pEC50 (Gs/olf G-proteins [6]): 4.76 ± 0.03
pα (Gs/olf G-proteins [8]): −1.0 ± 0.1
pKA (Gs/olf G-proteins [8]; [18]): 7.10 ± 0.05
reduction of agonist affinity by GDP (factor of cooperativity β) [9]: 250 fold
pα (Gi/o G-proteins [12]): −2.4 ± 0.2
pKA (Gi/o G-proteins [12]; [18]): 7.13 ± 0.05
pα (Gq/11 G-proteins [13]): −0.32 ± 0.05
pKA (Gq/11 G-proteins [13]; [18]): 7.17 ± 0.06
maximal increase of [35S]GTPγS binding (Emax) [14]: 3.1 fold increase
EMAX [fold over basal] ([14]; 500 pM [35S]GTPγS, 50 µM GDP): 3.12 ± 0.08 fold over basal
nH [14]: 0.82 ± 0.05
EC50 ([14]; read-out: half-effective concentrations (EC50), stimulation of [35S]GTPγS binding): 7 µM

equilibrium dissociation constant for [3H]GDP (pKA) ([1]; Eqn 7, all four agonists, mean ± SD, n=12): 5.51 ± 0.05
Beq (Gs/olf G-proteins [3]; Control): 0.81 ± 0.04 fmol·µg^−1 protein
koff (Gs/olf G-proteins [3]; Control): 0.00112 ± 0.00012 s⁻¹
factor of cooperativity α between [3H]NMS and GDP ([9]; GDP-less membranes): 1
effect of GDP on [3H]NMS binding ([9]; absence of agonist): no effect
Beq1 (Gi/o G-proteins [11]; Control): 2.1 ± 0.2 fmol·µg^−1 protein
Beq2 (Gi/o G-proteins [11]; Control): 1.1 ± 0.1 fmol·µg^−1 protein
f2 (Gi/o G-proteins [11]; Control): 37 ± 5%
koff1 (Gi/o G-proteins [11]; Control): 0.00583 ± 0.0005 s⁻¹
koff2 (Gi/o G-proteins [11]; Control): 0.000667 ± 6.7e-05 s⁻¹
Beq, mono-exponential fit (Gi/o G-proteins [11]; control conditions (absence of carbachol), n=3): 2.8 ± 0.3 fmol·µg·prot^−1
Compound: Nc1nc2c(ncn2[C@@H]2O[C@H](COP(=O)(O)OP(=O)(O)O)[C@@H](O)[C@H]2O)c(=O)[nH]1 [GDP, guanosine diphosphate]
koff fast ([7]; 500 nM [3H]GDP, no ligand): 0.00122 s⁻¹
sites with koff slow ([7]; 500 nM [3H]GDP, no ligand): 40%
Beq of [35S]GTPγS ([10]; 50 µM GDP): 1.21 ± 0.12 fmol·µg^−1protein
decrease of equilibrium binding of [35S]GTPγS ([10]; addition of 50 µM GDP): 4.7 fold
effect on rate of dissociation of [35S]GTPγS ([10]; addition of 50 µM GDP): did not change
slowing of rate of association of [35S]GTPγS ([10]; addition of 50 µM GDP): 3.2 fold
IC50 ([16]; read-out: IC50, homologous competition, 1 µM [3H]GDP): 4.48 µM
IC50 ([16]; read-out: IC50, homologous competition, 5 µM [3H]GDP): 8.55 µM
Kd ([16]; read-out: KD for [3H]GDP from homologous competition): 3.49 µM
Kd ([16]; read-out: KD, saturation binding, 0.3 to 10 µM [3H]GDP): 3.47 ± 0.03 µM

— PMC3051377 (British Journal of Pharmacology, 2011)
